Here are results for 16 molecules from PubChem BioAssay.

A short description of assay [1]: reducers of endogenous Her2 protein level, primary screen, SKBR3 breast tumor cells, AlphaScreen, ATP viability (AID 461;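 active = Her2 level under about 52% in both replicate screens, with viability over 70% of control, limit read from the data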;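 for Her2 level: lower value means less Her2 protein in the cells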;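 for viability: percent of carrier control wells set as 100% viability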). To be noted: 18-24 h, measured here: SKBR3 viability, ATP luminescence, at 10 µM. Background: Alpha assays give light when donor and acceptor beads are brought close together.
For assay [2], the target named is Receptor tyrosine-protein kinase erbB-2 (Homo sapiens) (UniProt P04626). Described as above. To be noted: 18-24 h, at 10 µM, stronger effect = lower value.
Assay [3] in a line: SK-BR-3 cell growth inhibitors, pilot screen, 24 h, human (AID 572;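 active = viability at or below 10% of carrier control in both of two separate runs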;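 note: compound exposure lasted between 18 and 24 h rather than exactly 24 h; 100% = carrier-treated control wells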). Particulars: SK-BR-3 viability, CellTiter-Glo luminescence, at 10 µM, stronger effect = lower value.
Assay [4] can be described thus: HUVEC growth inhibition – cell-based, human, primary screen (AID 575;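 active = viability at or below 30% in both replicate assays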;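 note: 100% = median of untreated cell wells with 0.1% DMSO on each plate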). To be noted: HUVEC proliferation, CellTiter-Glo luminescence, 72 h; at 10 µM; stronger effect = lower value. A digest of the protocol: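 Test system: primary human umbilical vein endothelial cells; medium: endothelial basal medium with 2% FBS plus growth supplements; dosing: 10 µM compound only; times: 72 h treatment at 37 °C; signal: CTG luminescence; read-out: % viability relative to median vehicle-well signal on each plate; control set: vehicle and MePR control wells; plate: 384-well, collagen-coated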
For orientation: Cellular ATP, detected with luciferase, serves as a proxy for viable cell number.

A short description of assay [5]: growth inhibitors of H69AR lung tumor, primary screen, human, duplicate replicates (AID 580).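 Note: 100% = mean luminescence of untreated wells and 0% = no signal.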 To be noted: H69AR lung tumor cells viability, ATP luminescence, 72 h; at 10 µM; stronger effect = lower value.
Assay [6] is described as follows: reversal of MRP1-mediated doxorubicin resistance, pilot screen, H69AR cells, doxorubicin co-treatment (AID 601;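 active = viability loss from added drug above about 55%, and viability with drug at most 40%, in both replicates, limit read from the data, passing the limit was not always enough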). To be noted: CellTiter-Glo, 72 h, at 10 µM; for differential viability (reversal): stronger effect = higher value.
Assay [7] can be described thus: 384-well plate pilot, post-Golgi transport modulator project, inhibition of yeast transport mutant growth (AID 636; in the data active = inhibition above about 31%). Particulars: absorbance 615 nm, about 18 h, stronger effect = higher value.
Assay [8] can be described thus: growth suppression of yeast trafficking mutant, preliminary HTS, modulators of trafficking downstream of Golgi apparatus project, 1536-format plate, OD 615 nm (AID 637; in the data active = inhibition above about 30%). Particulars: yeast transport mutant growth, absorbance 615 nm, 18 h; stronger effect = higher value.
The mark [9] stands for this setting: H69AR cells + 2 uM doxorubicin, measured here: viability with 2 uM doxorubicin, stronger effect = lower value.
The mark [10] stands for this setting: H69AR cells, compound alone cytotoxicity.

Active and inactive are the calls of the source.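 Rule for the calls, unless noted: active = viability at or under a set limit in both replicates, limit being median viability minus 3 SD (cut at about 48% in these data, passing the limit was not always enough); inconclusive = at or under the limit in just one replicate; inactive = at or above the limit in both replicates.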

Receptor tyrosine-protein kinase erbB-2 (Homo sapiens), sequence (P04626 whole entry, looked up): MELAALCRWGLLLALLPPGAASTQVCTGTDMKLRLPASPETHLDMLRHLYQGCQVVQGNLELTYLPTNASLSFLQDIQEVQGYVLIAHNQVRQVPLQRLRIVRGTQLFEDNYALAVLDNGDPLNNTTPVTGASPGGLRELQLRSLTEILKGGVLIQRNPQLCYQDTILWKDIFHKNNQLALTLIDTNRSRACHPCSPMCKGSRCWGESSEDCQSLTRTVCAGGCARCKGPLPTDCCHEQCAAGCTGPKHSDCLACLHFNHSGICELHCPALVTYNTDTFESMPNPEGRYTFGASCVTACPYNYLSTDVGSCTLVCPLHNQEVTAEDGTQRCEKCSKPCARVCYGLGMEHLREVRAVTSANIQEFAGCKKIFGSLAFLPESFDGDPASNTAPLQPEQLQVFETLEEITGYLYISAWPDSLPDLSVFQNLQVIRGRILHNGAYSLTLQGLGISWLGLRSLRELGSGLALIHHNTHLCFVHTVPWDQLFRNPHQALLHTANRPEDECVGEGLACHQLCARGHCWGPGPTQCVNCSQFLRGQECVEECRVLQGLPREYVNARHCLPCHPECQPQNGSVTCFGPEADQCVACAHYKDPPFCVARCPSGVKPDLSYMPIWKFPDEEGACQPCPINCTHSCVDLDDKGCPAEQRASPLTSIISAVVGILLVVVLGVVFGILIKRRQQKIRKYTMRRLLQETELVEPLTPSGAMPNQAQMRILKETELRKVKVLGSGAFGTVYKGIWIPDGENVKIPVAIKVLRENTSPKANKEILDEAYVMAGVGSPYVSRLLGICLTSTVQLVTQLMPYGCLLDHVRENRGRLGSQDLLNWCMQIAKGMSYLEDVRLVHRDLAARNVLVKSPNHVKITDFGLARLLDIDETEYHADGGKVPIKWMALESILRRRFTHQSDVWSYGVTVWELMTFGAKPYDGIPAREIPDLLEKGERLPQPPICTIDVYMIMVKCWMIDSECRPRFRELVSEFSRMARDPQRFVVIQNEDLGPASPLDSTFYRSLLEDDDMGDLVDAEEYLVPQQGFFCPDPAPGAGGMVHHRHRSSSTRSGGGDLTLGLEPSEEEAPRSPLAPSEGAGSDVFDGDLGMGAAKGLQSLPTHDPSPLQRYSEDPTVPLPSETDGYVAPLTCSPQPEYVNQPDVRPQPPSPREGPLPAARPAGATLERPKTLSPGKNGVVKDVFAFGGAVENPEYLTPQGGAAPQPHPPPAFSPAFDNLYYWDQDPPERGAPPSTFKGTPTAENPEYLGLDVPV

As to `Cn1c2ccccc2c2ncn(CCCN3CCOCC3)c(=O)c21`, the viability (commonly a read-out of living cells in per cent, often relative to untreated cells) was 89% in assay [1]; 89% (inactive) in assay [3]; 101% (inactive) in assay [4]; 94.6% (inactive) in assay [5]; 92.9% in assay [6] (setting [9]); 94.6% in assay [6] (setting [10]). Besides, in assay [2], the Her2 level is 93% (inactive). Besides, the differential viability (reversal) in assay [6] (H69AR cells + 2 uM doxorubicin) was 1.77% (inactive). For the same molecule, the values for the inhibition in assay [7] and in assay [8] were -7.6% (inactive) and -7.94% (inactive), respectively.
For `Cc1oc2cc(O)ccc2c(=O)c1-c1cnn(-c2ccccc2)c1`, the viability in assay [1] is 93.5%; in assay [3], 93.5% (inactive); in assay [4], 85% (inactive); in assay [5], 96.5% (inactive); in assay [6] (setting [9]) it was 98%; in assay [6] (setting [10]), 96.5%. The Her2 level in assay [2] was 90% (inactive). The differential viability (reversal) in assay [6] (H69AR cells + 2 uM doxorubicin) is -1.5% (inactive). The inhibition – broadly, the drop in the measured response relative to a control, in per cent – in assay [7] was -5.13% (inactive); in assay [8], 13.3% (inactive).
In the case of `Cc1nc2c(-c3ccccc3)c(C)nn2c(C)c1CCC(=O)O`, the viability in assay [1] was 97.5%; in assay [3], 97.5% (inactive); in assay [4], 85.5% (inactive); in assay [5] it was 86.2% (inactive); in assay [6] (setting [9]) it was 87%; in assay [6] (setting [10]) it was 86.2%. Besides, the Her2 level in assay [2] is 100% (inactive). Also, the differential viability (reversal) in assay [6] (H69AR cells + 2 uM doxorubicin) is -0.87% (inactive). For the same molecule, the inhibition was -4% (inactive) in assay [7] and 5.57% (inactive) in assay [8].
As to `O=C1c2oc3ccccc3c(=O)c2C(c2ccccn2)N1Cc1ccccc1` (stereo not given), the viability in assay [1] was 91.5%; in assay [3], 91.5% (inactive); in assay [4], 95.6% (inactive); in assay [5], 104% (inactive); in assay [6] (setting [9]), 94.7%; in assay [6] (setting [10]), 104%. In assay [2], the Her2 level was 110% (inactive). Further, the differential viability (reversal) in assay [6] (H69AR cells + 2 uM doxorubicin) was 9.52% (inactive). Moreover, the inhibition in assay [7] is 1.07% (inactive); in assay [8], -8.87% (inactive).
In the case of `O=C(NC12CC3CC(CC(C3)C1)C2)C1CCCN1C(=O)NC1CCCCC1` (stereo not given), the viability is 102% in assay [1]; 102% (inactive) in assay [3]; 108% (inactive) in assay [4]; 92.6% (inactive) in assay [5]; 76.2% in assay [6] (setting [9]); 92.6% in assay [6] (setting [10]). The Her2 level in assay [2] was 113% (inactive). Besides, the differential viability (reversal) in assay [6] (H69AR cells + 2 uM doxorubicin) was 16.5% (inactive). The inhibition was -6.62% (inactive) in assay [7] and 1.5% (inactive) in assay [8].
Regarding `COc1cccc(C2=Nn3c(nnc3-c3ccccc3O)SC2)c1`, the viability in assay [1] is 100%; in assay [3] it was 100% (inactive); in assay [4], 89.4% (inactive); in assay [5] it was 67.2% (inactive); in assay [6] (setting [9]), 85.7%; in assay [6] (setting [10]), 67.2%. Moreover, the Her2 level in assay [2] is 61% (inactive). Besides, the differential viability (reversal) in assay [6] (H69AR cells + 2 uM doxorubicin) is -18.5% (inactive). In addition, the inhibition was -3.16% (inactive) in assay [7] and -2.83% (inactive) in assay [8].
As for `CC(C)(C)C(=O)Oc1cc(N)n(S(=O)(=O)c2ccccc2)n1`, the viability was 93.5% in assay [1]; 93.5% (inactive) in assay [3]; 102% (inactive) in assay [4]; 87.1% (inactive) in assay [5]; 83.5% in assay [6] (setting [9]); 87.1% in assay [6] (setting [10]). The Her2 level in assay [2] is 101% (inactive). The differential viability (reversal) in assay [6] (H69AR cells + 2 uM doxorubicin) is 3.59% (inactive). Besides, the values for the inhibition in assay [7] and in assay [8] were 0.53% (inactive) and -5.27% (inactive), respectively.
Take `CCc1nc2c(cnn2-c2ccc(Cl)cc2)c(=O)n1-c1ccc2c(c1)OCCO2`: the viability in assay [1] is 90%; in assay [3], 90% (inactive); in assay [4], 83.3% (inactive); in assay [5], 83.6% (inactive); in assay [6] (setting [9]), 88%; in assay [6] (setting [10]) it was 83.6%. Also, in assay [2], the Her2 level was 86.5% (inactive). Further, the differential viability (reversal) in assay [6] (H69AR cells + 2 uM doxorubicin) was -4.38% (inactive). In addition, the inhibition in assay [7] is 0.79% (inactive); in assay [8], -5.97% (inactive).
Regarding `CCC(OC(=O)c1cccs1)C(=O)NCc1ccco1` (stereo not given), the viability in assay [1] is 103%; in assay [3] it was 103% (inactive); in assay [4], 98.6% (inactive); in assay [5], 91.4% (inactive); in assay [6] (setting [9]) it was 82%; in assay [6] (setting [10]), 91.4%. Further, the Her2 level in assay [2] is 93% (inactive). For the same molecule, in assay [6] (H69AR cells + 2 uM doxorubicin), the differential viability (reversal) is 9.38% (inactive). The inhibition in assay [7] was -2.86% (inactive); in assay [8] it was 1.97% (inactive).
`CC1(C)CC(=O)C(CC2=C(O)CC(C)(C)CC2=O)=C(O)C1`: the viability was 95% in assay [1]; 95% (inactive) in assay [3]; 94.4% (inactive) in assay [4]; 102% (inactive) in assay [5]; 91.8% in assay [6] (setting [9]); 102% in assay [6] (setting [10]). For the same molecule, the Her2 level in assay [2] was 91% (inactive). In addition, in assay [6] (H69AR cells + 2 uM doxorubicin), the differential viability (reversal) is 10.5% (inactive). Further, the inhibition in assay [7] was -3.68% (inactive); in assay [8] it was -4% (inactive).
For `Cn1c(=O)n(C)c2cc(CNc3ccc(N4CCOCC4)c(C(=O)O)c3)ccc21`, the viability in assay [1] is 107%; in assay [3], 107% (inactive); in assay [4], 113% (inactive); in assay [5], 89.6% (inactive); in assay [6] (setting [9]), 92.2%; in assay [6] (setting [10]) it was 89.6%. In addition, the Her2 level in assay [2] is 89.5% (inactive). Further, the differential viability (reversal) in assay [6] (H69AR cells + 2 uM doxorubicin) is -2.67% (inactive). The inhibition in assay [7] was -3.33% (inactive); in assay [8] it was 0.49% (inactive).
As for `O=C(O)c1[nH]c2ccc(Cl)cc2c1CC(=O)N1CCN(C(=O)c2ccco2)CC1`, the viability in assay [1] was 83.5%; in assay [3] it was 83.5% (inactive); in assay [4], 108% (inactive); in assay [5], 95.8% (inactive); in assay [6] (setting [9]), 90.5%; in assay [6] (setting [10]), 95.8%. In addition, in assay [2], the Her2 level was 112% (inactive). Besides, the differential viability (reversal) in assay [6] (H69AR cells + 2 uM doxorubicin) was 5.25% (inactive). In addition, the inhibition in assay [7] was -4.34% (inactive); in assay [8], -9.83% (inactive).
Consider `O=C(NC12CC3CC(CC(C3)C1)C2)c1cncc(O)c1`, for which the viability in assay [1] was 104%; in assay [3] it was 104% (inactive); in assay [4], 88.2% (inactive); in assay [5], 85.6% (inactive); in assay [6] (setting [9]), 94.9%; in assay [6] (setting [10]), 85.6%. The Her2 level in assay [2] was 89% (inactive). Further, the differential viability (reversal) in assay [6] (H69AR cells + 2 uM doxorubicin) was -9.31% (inactive). For the same molecule, the figures for the inhibition in assay [7] and in assay [8] were -6.36% (inactive) and 0.32% (inactive), respectively.
Consider `O=C(OCc1nnc(-c2ccccc2)o1)c1ccc(S(=O)(=O)NCc2ccco2)cc1`, for which the viability was 99.5% in assay [1]; 99.5% (inactive) in assay [3]; 99.6% (inactive) in assay [4]; 53.6% (inactive) in assay [5]; 60.3% in assay [6] (setting [9]); 53.6% in assay [6] (setting [10]). The Her2 level in assay [2] is 98% (inactive). In addition, the differential viability (reversal) in assay [6] (H69AR cells + 2 uM doxorubicin) is -6.69% (inactive). Besides, the inhibition was -4.87% (inactive) in assay [7] and -6.36% (inactive) in assay [8].
Consider `Cc1cccc(CS(=O)(=O)Cc2ccc(C(=O)NCC3CCCO3)o2)c1` (stereo not given), for which the viability in assay [1] was 85.5%; in assay [3] it was 85.5% (inactive); in assay [4], 114% (inactive); in assay [5] it was 94.7% (inactive); in assay [6] (setting [9]), 103%; in assay [6] (setting [10]), 94.7%. For the same molecule, the Her2 level in assay [2] is 108% (inactive). Also, in assay [6] (H69AR cells + 2 uM doxorubicin), the differential viability (reversal) was -7.89% (inactive). In addition, the inhibition in assay [7] is -2.89% (inactive); in assay [8], -4.19% (inactive).
As to `O=C(CSc1nc2[nH]ncc2c(=O)n1-c1ccccc1Br)NCc1ccco1`, the viability in assay [1] was 100%; in assay [3], 100% (inactive); in assay [4], 95% (inactive); in assay [5], 82.9% (inactive); in assay [6] (setting [9]), 77.8%; in assay [6] (setting [10]) it was 82.9%. The Her2 level in assay [2] was 80.5% (inactive). The differential viability (reversal) in assay [6] (H69AR cells + 2 uM doxorubicin) is 5.05% (inactive). Moreover, the inhibition in assay [7] is -4.61% (inactive); in assay [8], -1.77% (inactive).
